Measurements reported in ChEMBL document CHEMBL2029264, “Indole-based fibrates as potential hypolipidemic and antiobesity agents” (J Med Chem, 2012).
Activity calls are given as the source filed them. The calls are words filed in the database; no cut-off is given here.

How the values were obtained:
Rattus norvegicus [1] = assay: Antihyperlipidemic activity in Triton WR-1339-induced hyperlipidemic rat assessed as decrease in plasma triglyceride level at 100 mg/kg, po relative to control; format: functional; set-up: scale not given: the % may be the effect or the level left
Outline: (§1)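 Triton WR-1339 given to rats to induce hyperlipidemia; oral dosing. Plasma TC, PL, TG in mg/dL; PHLA as […]/h/mL plasma. Mean ± SD of six rats; Triton group compared with control, Triton plus dosed group compared with Triton group.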

Rattus norvegicus [2] = assay: Antihyperlipidemic activity in Triton WR-1339-induced hyperlipidemic rat assessed as decrease in plasma triglyceride level at 50 mg/kg, po; format: functional
Outline: (§2)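 Separate set of Triton WR-1339-induced hyperlipidemic rats, oral doses of 50, 100 and 150 mg/kg. Plasma TC, PL, TG in mg/dL; PHLA as […]/h/mL plasma. Mean ± SD of six rats versus Triton group.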

Rattus norvegicus [3] = assay: Antihyperlipidemic activity in Triton WR-1339-induced hyperlipidemic rat assessed as decrease in plasma triglyceride level at 150 mg/kg, po; format: functional; outline: as §2
Rattus norvegicus [4] = assay: Antihyperlipidemic activity in Triton WR-1339-induced hyperlipidemic rat assessed as increase in PHLA enzyme level at 50 mg/kg, po; format: functional; outline: as §2
Rattus norvegicus [5] = assay: Antihyperlipidemic activity in Triton WR-1339-induced hyperlipidemic rat assessed as increase in PHLA enzyme level at 100 mg/kg, po; format: functional; outline: as §1
Rattus norvegicus [6] = assay: Antihyperlipidemic activity in Triton WR-1339-induced hyperlipidemic rat assessed as increase in LCAT enzyme level at 50 mg/kg, po; format: functional; outline: as §2
Rattus norvegicus [7] = assay: Antihyperlipidemic activity in Triton WR-1339-induced hyperlipidemic rat assessed as increase in LCAT enzyme level at 100 mg/kg, po; format: functional; outline: as §1
Rattus norvegicus [8] = assay: Antihyperlipidemic activity in po dosed Triton WR-1339-induced hyperlipidemic rat assessed as decrease in plasma triglyceride level; format: functional, organism-based; outline: as §1
Rattus norvegicus [9] = assay: Antiobesity activity in HFD-induced hyperlipidemic Charles Foster rat assessed as decrease in mesenteric fat-pad at 100 mg/kg, po administered for 4 weeks; format: functional, organism-based; set-up: dose 100 mg/kg
Outline: (§3)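 Adult male Charles Foster rats given high-fat or normal diet 4 weeks, then diet plus vehicle or daily dosing 4 more weeks, sacrificed at week 8. Body weight gain, food intake, food efficiency ratio (weight gain/food intake over the period), and mesenteric, gonadal, inguinal and perirenal fat-pad weights recorded; mean ± SD, n = 6.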

Rattus norvegicus [10] = assay: Antiobesity activity in HFD-induced hyperlipidemic Charles Foster rat assessed as decrease in gonadal fat-pad at 100 mg/kg, po administered for 4 weeks; format: functional, organism-based; set-up: dose 100 mg/kg; outline: as §3
Rattus norvegicus [11] = assay: Antihyperlipidemic activity in HFD-induced hyperlipidemic Charles Foster rat assessed as decrease in plasma VLDL-triglyceride level at 100 mg/kg, po administered for 4 weeks relative to control; format: functional; set-up: scale not given: the % may be the effect or the level left
Outline: (§4)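 After 4 weeks high-fat feeding plus 4 weeks daily dosing, overnight fast, retro-orbital blood into EDTA tubes. Serum split into VLDL, LDL and HDL by polyanionic precipitation; each fraction assayed for TC, PL, TG and apoprotein (mg/dL plasma). Pooled data from 6 rats/group, mean ± SD, dosed groups compared with high-fat group.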

Rattus norvegicus [12] = assay: Antihyperlipidemic activity in HFD-induced hyperlipidemic Charles Foster rat assessed as decrease in plasma VLDL-apoprotein level at 100 mg/kg, po administered for 4 weeks relative to control; format: functional; set-up: scale not given: the % may be the effect or the level left; outline: as §4
Rattus norvegicus [13] = assay: Antihyperlipidemic activity in HFD-induced hyperlipidemic Charles Foster rat assessed as decrease in plasma LDL-triglyceride level at 100 mg/kg, po administered for 4 weeks relative to control; format: functional; set-up: scale not given: the % may be the effect or the level left; outline: as §4
Rattus norvegicus [14] = assay: Antihyperlipidemic activity in HFD-induced hyperlipidemic Charles Foster rat assessed as decrease in plasma LDL-apoprotein level at 100 mg/kg, po administered for 4 weeks relative to control; format: functional; set-up: scale not given: the % may be the effect or the level left; outline: as §4
Rattus norvegicus [15] = assay: Antihyperlipidemic activity in HFD-induced hyperlipidemic Charles Foster rat assessed as increase in plasma HDL-triglyceride level at 100 mg/kg, po administered for 4 weeks relative to control; format: functional; outline: as §4
Rattus norvegicus [16] = assay: Antihyperlipidemic activity in HFD-induced hyperlipidemic Charles Foster rat assessed as increase in plasma HDL-apoprotein level at 100 mg/kg, po administered for 4 weeks relative to control; format: functional; outline: as §4
Rattus norvegicus [17] = assay: Antihyperlipidemic activity in HFD-induced hyperlipidemic Charles Foster rat assessed as decrease in liver total cholesterol level at 100 mg/kg, po administered for 4 weeks relative to control; format: functional; set-up: scale not given: the % may be the effect or the level left
Outline: (§5)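 Adult male Charles Foster rats (200−225 g), high-fat diet 4 weeks, then diet plus daily dosing 4 more weeks; overnight fast, sacrifice, liver washed in cold 0.15 M KCl and held at 4 °C. Lipids extracted from liver homogenate in CHCl3/CH3OH (2:1 v/v), TC, PL and TG read in mg/g; pooled data from 6 rats/group, mean ± SD.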

Rattus norvegicus [18] = assay: Antihyperlipidemic activity in HFD-induced hyperlipidemic Charles Foster rat assessed as decrease in liver phospholipid level at 100 mg/kg, po administered for 4 weeks relative to control; format: functional; set-up: scale not given: the % may be the effect or the level left; outline: as §5
Rattus norvegicus [19] = assay: Antihyperlipidemic activity in HFD-induced hyperlipidemic Charles Foster rat assessed as reactivation of LPL activity at 100 mg/kg, po administered for 4 weeks relative to control; format: functional
Outline: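 Male Charles Foster rats fed high-fat diet 4 weeks, then diet plus daily dosing 4 weeks. Liver homogenized (10% w/v) in cold 100 mM phosphate buffer pH 7.2; total lipolytic LPL activity read as nmol free fatty acid formed/h/mg protein; pooled data from 6 rats/group, mean ± SD.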

Rattus norvegicus [20] = assay: Antihyperlipidemic activity in HFD-induced hyperlipidemic Charles Foster rat assessed as decrease in macrovesicular steatosis at 100 mg/kg, po administered for 4 weeks by light microscopic analysis; format: functional, organism-based; set-up: dose 100 mg/kg
Outline: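 Rats on high-fat diet 4 weeks, then diet plus daily dosing for another 4 weeks before sacrifice. Liver sections 4 μm thick, stained with Ehrlich's hematoxylin and eosin, examined by light microscope for centrilobular macrovesicular steatosis.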

Rattus norvegicus [21] = assay: Antihyperlipidemic activity in HFD-induced hyperlipidemic Charles Foster rat assessed as increase in [I125]-LDL catabolism in plasma membrane of liver at 100 mg/kg/day, po administered for 4 weeks; format: functional
Outline: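 Rats on 8 weeks total of high-fat diet, dosed daily for the last 4 weeks, then sacrificed. Human serum LDL radiolabeled with I125; specific binding to liver plasma membrane preparation measured as receptor-mediated LDL catabolism. Mean ± SD, n = 6.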

Rattus norvegicus [22] = assay: Antihyperlipidemic activity in HFD-induced hyperlipidemic Charles Foster rat assessed as increase in cholic acid excretion in feces at 100 mg/kg/day, po administered for 4 weeks measured after 30 days relative to control; format: functional
Outline: (§6)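 Rats fed high-fat diet 4 weeks, then diet plus daily dosing 4 weeks. Cholic and deoxycholic acid excreted in feces measured; dosed groups compared with high-fat group, control compared with high-fat group.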

Rattus norvegicus [23] = assay: Antihyperlipidemic activity in HFD-induced hyperlipidemic Charles Foster rat assessed as increase in deoxycholic acid excretion in feces at 100 mg/kg/day, po administered for 4 weeks measured after 30 days relative to control; format: functional; outline: as §6
Rattus norvegicus [24] = assay: Toxicity in HFD-induced hyperlipidemic Charles Foster rat assessed as mortality at 100 mg/kg/day, po administered for 4 weeks; format: organism-based; set-up: route oral; settings: in vivo, 672 h
Outline: (§7)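 Male Charles Foster rats (200−225 g) were fed a high-fat diet for 4 weeks, then dosed at 100 mg/kg/d alongside the same diet for 4 more weeks. Survival was monitored. After an overnight fast, blood was drawn and the animals were sacrificed. Macroscopic inspection and autopsy were then performed, with n = 6 per group.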

Rattus norvegicus [25] = assay: Toxicity in HFD-induced hyperlipidemic Charles Foster rat at 100 mg/kg/day, po administered for 4 weeks by macroscopic analysis; format: organism-based; set-up: route oral; settings: in vivo, 672 h; outline: as §7

Compound	Activity (Rattus norvegicus [1]) [%]	Activity (Rattus norvegicus [2]) [mg/dL]	Activity (Rattus norvegicus [3]) [mg/dL]	percent increase (Rattus norvegicus [4]) [%]	percent increase (Rattus norvegicus [5]) [%]	Activity (Rattus norvegicus [6]) [nmol/h/mL]	Activity (Rattus norvegicus [7]) [nmol/h/mL]	Activity (Rattus norvegicus [8])	Activity (Rattus norvegicus [9])	Activity (Rattus norvegicus [10])	Activity (Rattus norvegicus [11]) [%]	Activity (Rattus norvegicus [12]) [%]	Activity (Rattus norvegicus [13]) [%]	Activity (Rattus norvegicus [14]) [%]	Activity (Rattus norvegicus [15]) [%]	Activity (Rattus norvegicus [16]) [%]	Activity (Rattus norvegicus [17]) [%]	Activity (Rattus norvegicus [18]) [%]	Activity (Rattus norvegicus [19]) [%]	Activity (Rattus norvegicus [20])	also measured
CCOC(=O)CCCOc1ccc(C(c2cn(C)c3ccccc23)c2cn(C)c3ccccc23)cc1	27	13	27	10	15	11	15	Dose-dependent effect	Active	Active	17	33	25	21	14	14	26	23	14	Active	Activity (Rattus norvegicus [21]): 18%; Activity (Rattus norvegicus [22]): 21%; Activity (Rattus norvegicus [23]): 31%; Activity (Rattus norvegicus [24]): Non-toxic
CCOC(=O)C(C)Oc1ccc(C(c2cn(CC)c3ccccc23)c2cn(CC)c3ccccc23)cc1 (centres undefined)	25	12	26	11	12	8	12	Dose-dependent effect	Active	Active	24	26	21	25	11	16	23	28	20	Active	Activity (Rattus norvegicus [21]): 24%; Activity (Rattus norvegicus [22]): 26%; Activity (Rattus norvegicus [23]): 28%; Activity (Rattus norvegicus [24]): Non-toxic; Activity (Rattus norvegicus [25]): Non-toxic
